From ChEMBL document CHEMBL5678805, “Intermittent administration of MEK inhibitor GDC-0973 plus PI3K inhibitor GDC-0941 triggers robust apoptosis and tumor growth inhibition” (Cancer Res, 2012)
Calls of active or inactive are those of the source. The rule behind the calls is not given here.

How the values were obtained:
[1] = target: Serine/threonine-protein kinase PAK 4 (Homo sapiens, UniProt O96013); assay: Inhibition of PAK4 (unknown origin)
[2] = target: Testis-specific serine/threonine-protein kinase 1 (Homo sapiens, UniProt Q9BXA7); assay: Inhibition of TSSK1 (unknown origin)
Sequence of Testis-specific serine/threonine-protein kinase 1 (Q9BXA7 whole entry): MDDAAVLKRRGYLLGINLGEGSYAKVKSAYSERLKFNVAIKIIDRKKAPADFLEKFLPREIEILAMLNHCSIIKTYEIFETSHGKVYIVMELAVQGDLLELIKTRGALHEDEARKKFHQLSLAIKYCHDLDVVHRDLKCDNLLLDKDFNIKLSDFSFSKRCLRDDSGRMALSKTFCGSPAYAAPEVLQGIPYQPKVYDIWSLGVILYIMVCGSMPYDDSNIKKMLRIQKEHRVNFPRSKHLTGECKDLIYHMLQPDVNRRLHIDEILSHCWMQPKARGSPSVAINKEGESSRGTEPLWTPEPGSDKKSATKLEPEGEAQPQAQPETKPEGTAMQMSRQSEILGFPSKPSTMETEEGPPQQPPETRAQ

[3] = target: Serine/threonine-protein kinase NLK (Homo sapiens, UniProt Q9UBE8); assay: Inhibition of NLK (unknown origin)
Sequence of Serine/threonine-protein kinase NLK (Q9UBE8 whole entry): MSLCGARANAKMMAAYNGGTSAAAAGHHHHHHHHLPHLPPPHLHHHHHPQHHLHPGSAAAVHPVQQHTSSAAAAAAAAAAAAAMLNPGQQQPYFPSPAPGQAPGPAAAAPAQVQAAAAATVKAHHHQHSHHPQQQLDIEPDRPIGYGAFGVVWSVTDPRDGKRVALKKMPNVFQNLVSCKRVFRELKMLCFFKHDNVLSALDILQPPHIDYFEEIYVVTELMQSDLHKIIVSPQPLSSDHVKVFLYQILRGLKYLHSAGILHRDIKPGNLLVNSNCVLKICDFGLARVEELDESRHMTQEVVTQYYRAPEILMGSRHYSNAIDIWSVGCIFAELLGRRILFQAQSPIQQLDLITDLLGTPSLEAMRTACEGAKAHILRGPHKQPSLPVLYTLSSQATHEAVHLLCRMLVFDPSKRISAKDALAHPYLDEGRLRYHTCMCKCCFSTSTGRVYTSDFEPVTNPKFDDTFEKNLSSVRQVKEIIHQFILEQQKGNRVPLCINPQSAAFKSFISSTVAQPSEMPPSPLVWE

Hs 294T = assay: Antiproliferative activity against human Hs294T cells assessed reduction in cell viability incubated for 4 days in presence of 4-(2-(1H-indazol-4-yl)-6-((4-(methylsulfonyl)piperazin-1-yl)methyl)thieno[3,2-d]pyrimidin-4-yl)morpholine by celltiter-glo assay; type: functional; settings: time 4 day
In short: (§1)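 4-day CellTiter-Glo viability read-out on melanoma lines, cells exposed to increasing concentrations of each inhibitor alone and in combination.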

[4] = target: PAS domain-containing serine/threonine-protein kinase (Homo sapiens, UniProt Q96RG2); assay: Inhibition of PASK (unknown origin)
[5] = target: RAC-alpha serine/threonine-protein kinase (Homo sapiens, UniProt P31749); assay: Inhibition of Akt1 (unknown origin)
Sequence of RAC-alpha serine/threonine-protein kinase (P31749 whole entry): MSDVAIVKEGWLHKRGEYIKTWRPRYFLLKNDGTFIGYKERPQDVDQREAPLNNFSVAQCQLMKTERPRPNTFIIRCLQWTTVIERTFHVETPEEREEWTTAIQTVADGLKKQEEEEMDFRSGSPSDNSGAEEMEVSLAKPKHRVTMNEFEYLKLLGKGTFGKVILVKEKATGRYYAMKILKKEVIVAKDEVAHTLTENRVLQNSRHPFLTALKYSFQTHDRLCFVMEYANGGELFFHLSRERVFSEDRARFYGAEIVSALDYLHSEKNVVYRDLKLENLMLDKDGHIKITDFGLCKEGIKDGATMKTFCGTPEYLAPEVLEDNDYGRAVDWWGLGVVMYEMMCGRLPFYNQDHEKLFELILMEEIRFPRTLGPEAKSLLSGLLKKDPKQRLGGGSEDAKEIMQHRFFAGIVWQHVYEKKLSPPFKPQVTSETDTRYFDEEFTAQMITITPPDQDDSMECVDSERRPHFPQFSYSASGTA

888-mel = assay: Upregulation of Bim level in human 888-mel cells incubated for 24 hrs by immunoblotting analysis; type: functional, cell-based
[6] = target: MAP kinase-activated protein kinase 2 (Homo sapiens, UniProt P49137); assay: Inhibition of MAPKAP2 (unknown origin)
Sequence of MAP kinase-activated protein kinase 2 (P49137 whole entry): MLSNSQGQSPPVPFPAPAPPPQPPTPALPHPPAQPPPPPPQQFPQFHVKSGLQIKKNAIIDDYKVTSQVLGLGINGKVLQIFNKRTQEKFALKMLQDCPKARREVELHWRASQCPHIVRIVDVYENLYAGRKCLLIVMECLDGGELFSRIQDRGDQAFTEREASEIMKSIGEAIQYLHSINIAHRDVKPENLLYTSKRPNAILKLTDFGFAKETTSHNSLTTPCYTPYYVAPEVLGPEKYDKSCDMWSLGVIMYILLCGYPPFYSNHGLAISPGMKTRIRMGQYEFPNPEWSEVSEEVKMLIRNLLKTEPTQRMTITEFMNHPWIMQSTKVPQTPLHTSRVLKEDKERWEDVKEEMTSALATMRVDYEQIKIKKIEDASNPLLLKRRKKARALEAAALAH

EBC-1 = assay: Antitumor activity against human EBC-1 cells harboring MET amp and EGFR G719S/L858R mutant xenografted in mouse assessed as tumor growth inhibition at 5 mg/kg, po; type: functional; settings: read-out: TGI
In short: (§2)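 Single-agent dose ranging in human tumor xenograft mice at 2.5, 5 or 10 mg/kg oral. Tumor volume was measured by caliper as (L×W×W)/2. %TGI = 100×[1 − AUC(treatment/d)/AUC(vehicle/d)] from the fitted growth curve per dose group, relative to vehicle.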

NCI-H2122 [7] = assay: Antitumor activity against human NCI-H2122 cells xenografted in mouse assessed as tumor growth inhibition at 15 mg/kg, po administered every third day for 21 days in presence of 4-(2-(1H-indazol-4-yl)-6-((4-(methylsulfonyl)piperazin-1-yl)methyl)thieno[3,2-d]pyrimidin-4-yl)morpholine; type: functional; settings: NCI-H2122, 504 h, time 21 day, read-out: TGI
In short: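 Dosing was oral, every third day (Q3D) across 21 days, with single agents or the MEK plus PI3K combination in NCI-H2122 xenograft mice. Tumor volume was calculated as (L×W×W)/2 from caliper measurements. %TGI was derived from fitted-curve AUC per day relative to vehicle, with body weight monitored.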

[8] = target: Fibroblast growth factor receptor 1 (Homo sapiens, UniProt P11362); assay: Inhibition of FGFR1 (unknown origin)
[9] = target: Tyrosine-protein kinase ZAP-70 (Homo sapiens, UniProt P43403); assay: Inhibition of ZAP70 (unknown origin)
[10] = target: Protein kinase C beta type (Homo sapiens, UniProt P05771); assay: Inhibition of PKCbeta2 (unknown origin)
[11] = target: Ribosomal protein S6 kinase alpha-1 (Homo sapiens, UniProt Q15418); assay: Inhibition of Rsk1 (unknown origin)
NCI-H69 = assay: Antitumor activity against human NCI-H69 cells harboring RBI E748/PK3CA G106_R108/TP53 E171 mutant xenografted in mouse assessed as tumor growth inhibition at 10 mg/kg, po; type: functional; settings: read-out: TGI
In short: (§3)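 Human tumor xenografts in mice were dosed orally at the indicated mg/kg. Tumor volume was measured with calipers as (L×W×W)/2. %TGI = 100 × [1 − (AUC treatment/d)/(AUC vehicle/d)], using the area under the fitted tumor-growth curve per day for each dose group relative to vehicle.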

[12] = Inhibition of AMPK (unknown origin); parameters: species or system Homo sapiens
LoVo = assay: Antitumor activity against human LoVo cells harboring KRAS G13D/CDKN2A P48L/FBXW7 R505C/MSH2/SMO G16_L17insLL/A324T/NF1 R1276Q/Y1607fs17/APC1114 mutant xenografted in mouse assessed as tumor growth inhibition at 5 mg/kg, po; type: functional; settings: read-out: TGI; in short: as §2
NCI-H2122 [13] = assay: Antitumor activity against human NCI-H2122 cells xenografted in mouse assessed as reduction in ERK phosphorylation at 1 to 10 mg/kg, po administered for 3 days and measured at 24 hrs by Western blot analysis; type: functional; parameters: scale not given: the % may be the effect or the level left; settings: time 96 hrs
In short: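 NCI-H2122 xenograft mice received 3 daily oral doses of 1, 3, 5 or 10 mg/kg. Tumors were collected 2, 8 and 24 h after the last dose, pulverized on dry ice and lysed. Lysates were run on 4–12% SDS-PAGE and transferred to nitrocellulose. p-ERK1/2 and t-ERK1/2 bands were quantified on an Odyssey imager and expressed relative to vehicle-treated mice (0 h).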

[14] = Antitumor activity against human A375.X1 cells harboring BRAF V600E/CDKN2A E61 mutant xenografted in mouse assessed as tumor growth inhibition at 10 mg/kg, po; type: functional; settings: A375.X1, read-out: TGI; in short: as §2
[15] = target: Macrophage-stimulating protein receptor (Homo sapiens, UniProt Q04912); assay: Inhibition of RON (unknown origin)
Sequence of Macrophage-stimulating protein receptor (Q04912 25-304 limits assumed): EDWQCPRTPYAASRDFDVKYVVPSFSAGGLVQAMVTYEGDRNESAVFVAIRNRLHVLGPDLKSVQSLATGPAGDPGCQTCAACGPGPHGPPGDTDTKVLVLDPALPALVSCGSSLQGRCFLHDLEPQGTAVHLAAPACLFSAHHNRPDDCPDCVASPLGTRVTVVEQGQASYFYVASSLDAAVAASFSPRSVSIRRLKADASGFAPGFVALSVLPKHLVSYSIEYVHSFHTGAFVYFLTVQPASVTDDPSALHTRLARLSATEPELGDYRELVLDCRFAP
Sequence of Macrophage-stimulating protein receptor (Q04912 310-1400 limits assumed): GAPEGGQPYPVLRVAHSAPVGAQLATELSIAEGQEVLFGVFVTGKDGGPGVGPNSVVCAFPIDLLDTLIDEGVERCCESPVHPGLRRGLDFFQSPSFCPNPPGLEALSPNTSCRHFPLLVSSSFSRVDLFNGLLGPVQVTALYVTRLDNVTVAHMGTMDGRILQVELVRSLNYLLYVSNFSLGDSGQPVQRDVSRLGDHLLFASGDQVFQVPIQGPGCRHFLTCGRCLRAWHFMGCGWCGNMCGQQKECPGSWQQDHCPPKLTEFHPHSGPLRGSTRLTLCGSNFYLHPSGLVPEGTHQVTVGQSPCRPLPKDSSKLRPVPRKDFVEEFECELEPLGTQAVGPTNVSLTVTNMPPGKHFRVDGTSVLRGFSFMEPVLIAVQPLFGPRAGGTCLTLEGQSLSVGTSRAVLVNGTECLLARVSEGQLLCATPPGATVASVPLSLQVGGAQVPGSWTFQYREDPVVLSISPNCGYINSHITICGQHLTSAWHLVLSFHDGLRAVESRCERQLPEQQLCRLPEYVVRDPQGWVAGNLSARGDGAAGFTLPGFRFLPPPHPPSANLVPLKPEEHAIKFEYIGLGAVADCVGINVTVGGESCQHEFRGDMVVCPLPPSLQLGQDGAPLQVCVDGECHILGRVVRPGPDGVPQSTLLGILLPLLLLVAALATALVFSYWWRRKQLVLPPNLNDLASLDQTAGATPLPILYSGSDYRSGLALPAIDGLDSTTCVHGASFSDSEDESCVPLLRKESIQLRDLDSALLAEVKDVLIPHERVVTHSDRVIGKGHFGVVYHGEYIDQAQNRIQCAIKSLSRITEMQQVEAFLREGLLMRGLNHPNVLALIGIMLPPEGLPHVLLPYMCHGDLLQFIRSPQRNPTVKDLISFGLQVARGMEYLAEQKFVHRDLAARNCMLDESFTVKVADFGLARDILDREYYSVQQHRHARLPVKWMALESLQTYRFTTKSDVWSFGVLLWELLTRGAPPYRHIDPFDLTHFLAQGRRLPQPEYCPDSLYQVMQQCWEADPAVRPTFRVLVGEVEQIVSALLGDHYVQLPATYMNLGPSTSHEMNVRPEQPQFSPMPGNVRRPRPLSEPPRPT

[16] = target: Insulin-like growth factor 1 receptor (Homo sapiens, UniProt P08069); assay: Inhibition of IGF1R (unknown origin)
SK-OV-3 = assay: Antitumor activity against human SK-OV-3 cells harboring FBXW7 R505L and CDKN2A mutant xenografted in mouse assessed as tumor growth inhibition at 5 mg/kg, po; type: functional; settings: read-out: TGI; in short: as §3
[17] = target: Death-associated protein kinase 1 (Homo sapiens, UniProt P53355); assay: Inhibition of DAPK1 (unknown origin)
Sequence of Death-associated protein kinase 1 (P53355 whole entry): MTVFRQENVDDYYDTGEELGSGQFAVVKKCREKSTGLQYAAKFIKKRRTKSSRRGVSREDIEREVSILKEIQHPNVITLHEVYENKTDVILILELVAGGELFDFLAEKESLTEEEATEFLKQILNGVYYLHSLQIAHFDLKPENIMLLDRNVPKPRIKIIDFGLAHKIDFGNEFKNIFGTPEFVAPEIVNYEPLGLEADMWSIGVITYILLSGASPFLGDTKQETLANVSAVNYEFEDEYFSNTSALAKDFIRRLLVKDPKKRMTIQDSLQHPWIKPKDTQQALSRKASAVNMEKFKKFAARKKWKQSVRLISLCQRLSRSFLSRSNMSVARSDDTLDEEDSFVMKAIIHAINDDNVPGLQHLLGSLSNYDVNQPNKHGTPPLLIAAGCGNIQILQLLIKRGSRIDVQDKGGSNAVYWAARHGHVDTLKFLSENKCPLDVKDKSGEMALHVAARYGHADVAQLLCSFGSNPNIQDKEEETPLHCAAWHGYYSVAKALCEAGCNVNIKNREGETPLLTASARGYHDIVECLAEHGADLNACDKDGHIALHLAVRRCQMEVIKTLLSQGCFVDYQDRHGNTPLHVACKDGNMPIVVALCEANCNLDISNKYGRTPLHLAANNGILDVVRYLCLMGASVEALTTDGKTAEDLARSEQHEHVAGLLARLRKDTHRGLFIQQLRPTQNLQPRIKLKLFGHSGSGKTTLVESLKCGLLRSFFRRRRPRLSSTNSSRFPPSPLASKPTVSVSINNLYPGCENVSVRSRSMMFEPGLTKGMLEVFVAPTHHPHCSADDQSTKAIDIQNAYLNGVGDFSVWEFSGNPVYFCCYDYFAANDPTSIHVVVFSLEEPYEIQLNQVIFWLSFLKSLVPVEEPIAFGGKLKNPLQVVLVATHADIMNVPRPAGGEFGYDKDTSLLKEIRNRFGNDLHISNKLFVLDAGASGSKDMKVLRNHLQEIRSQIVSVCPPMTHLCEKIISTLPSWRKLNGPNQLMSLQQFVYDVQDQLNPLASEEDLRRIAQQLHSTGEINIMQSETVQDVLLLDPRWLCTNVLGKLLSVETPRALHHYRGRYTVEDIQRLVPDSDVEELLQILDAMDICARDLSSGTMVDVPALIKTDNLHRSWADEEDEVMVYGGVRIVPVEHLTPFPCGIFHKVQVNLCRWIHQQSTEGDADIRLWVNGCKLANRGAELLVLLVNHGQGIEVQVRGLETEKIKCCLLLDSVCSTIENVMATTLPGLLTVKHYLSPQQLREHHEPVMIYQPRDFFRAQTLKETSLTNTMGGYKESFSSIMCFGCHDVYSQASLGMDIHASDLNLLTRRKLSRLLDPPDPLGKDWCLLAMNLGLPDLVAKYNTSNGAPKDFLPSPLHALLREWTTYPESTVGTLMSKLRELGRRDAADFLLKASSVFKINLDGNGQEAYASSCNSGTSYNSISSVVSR

MeWo = assay: Antiproliferative activity against human MeWo cells assessed reduction in cell viability incubated for 4 days in presence of 4-(2-(1H-indazol-4-yl)-6-((4-(methylsulfonyl)piperazin-1-yl)methyl)thieno[3,2-d]pyrimidin-4-yl)morpholine by celltiter-glo assay; type: functional; settings: time 4 day; in short: as §1
NCI-H2122 [18] = assay: Antitumor activity against human NCI-H2122 cells harboring KRAS […]/LKB1 P281/TP53Q61L/C176Fl/CDKN2A mutant xenografted in mouse assessed as tumor growth inhibition at 5 mg/kg, po; type: functional; settings: read-out: TGI
In short: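 NCI-H2122 (KRAS G12C) NSCLC xenografts in mice were dosed orally once daily for 21 consecutive days. Tumor volume was measured with calipers as (L×W×W)/2, and body weight was tracked. %TGI was derived from the area under the fitted growth curve per day versus vehicle. Group means with SEM were reported.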

[19] = target: Mitogen-activated protein kinase 14 (Homo sapiens, UniProt Q16539); assay: Inhibition of p38alpha (unknown origin)
Sequence of Mitogen-activated protein kinase 14 (Q16539 whole entry): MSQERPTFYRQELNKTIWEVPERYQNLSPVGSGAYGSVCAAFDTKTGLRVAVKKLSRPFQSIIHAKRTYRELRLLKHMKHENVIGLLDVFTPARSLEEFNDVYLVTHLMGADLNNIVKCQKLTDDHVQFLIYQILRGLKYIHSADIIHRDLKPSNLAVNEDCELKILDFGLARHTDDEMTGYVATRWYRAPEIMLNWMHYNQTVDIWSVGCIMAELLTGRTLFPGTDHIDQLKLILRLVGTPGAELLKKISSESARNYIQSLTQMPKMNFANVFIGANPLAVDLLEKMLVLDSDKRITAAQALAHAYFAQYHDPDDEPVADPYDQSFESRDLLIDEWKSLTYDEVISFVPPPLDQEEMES

DLD-1 = assay: Antitumor activity against human DLD-1 cells xenografted in mouse assessed as tumor growth inhibition at 3 mg/kg, po administered once a day for 21 days; type: functional; settings: DLD-1, 504 h, time 21 day, read-out: TGI
In short: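 Human tumor xenografts in mice. Drugs given orally, as single agents or combined with the PI3K inhibitor. Schedules were daily (QD) or every third day (Q3D) over 21 days. Tumor volume was measured by caliper as (L×W×W)/2. %TGI = 100×[1 − AUC(treatment/d)/AUC(vehicle/d)] from fitted growth curves, with group means. Tumor lysates were immunoblotted for pS6.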

IC50 [1]: > 10 µM | IC50 [2]: > 10 µM | IC50 [3]: > 10 µM | IC50 [4]: > 10 µM | IC50 [5]: > 10 µM | IC50 [6]: > 10 µM | IC50 [8]: > 10 µM | IC50 [9]: > 10 µM | IC50 [10]: > 10 µM | IC50 [11]: > 10 µM | IC50 [12]: > 10 µM | IC50 [15]: > 10 µM | IC50 [16]: > 10 µM | IC50 [19]: > 10 µM
SMILES: O=C(c1ccc(F)c(F)c1Nc1ccc(I)cc1F)N1CC(O)([C@@H]2CCCCN2)C1 [COBIMETINIB]
Activity (Hs 294T): 60% | Activity (888-mel): Active | inhibition in vivo at 5 mg/kg (EBC-1): 7% | inhibition in vivo at 15 mg/kg (NCI-H2122 [7]): 156% | inhibition in vivo at 10 mg/kg (NCI-H69): 38% | inhibition in vivo at 5 mg/kg (LoVo): 73% | Activity (NCI-H2122 [13]): 73% | inhibition in vivo at 10 mg/kg [14]: 104% | inhibition in vivo at 5 mg/kg (SK-OV-3): 69% | IC50 [17]: > 10 µM | Activity (MeWo): 60% | inhibition in vivo at 5 mg/kg (NCI-H2122 [18]): 49% | inhibition in vivo at 3 mg/kg (DLD-1): 47%
